High-throughput results from PubChem BioAssay.
C8 TRAIL sens = caspase-8 TRAIL sensitization; 360,000 tested, 1% active; AID 624354; NB7+C8 cells + TRAIL, ATPlite viability luminescence; inhibition (viability loss, TRAIL sensitization), % at 10 µM;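 active = compounds causing at least 50% loss of cell viability in the single-dose screen, relative to plate controls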
FLuc inhib CS = counter-screen for luciferase assay inhibitors: firefly luciferase inhibition. inhibition, % at 10 µM. 200,000 tested, 1.5% active. P08659. ATPLite firefly luciferase biochemical luminescence, 10 min. AID 1006;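 active = inhibition above about 50% when tested at 10 µM, limit read from the data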
Target sequence (P08659 whole entry, looked up): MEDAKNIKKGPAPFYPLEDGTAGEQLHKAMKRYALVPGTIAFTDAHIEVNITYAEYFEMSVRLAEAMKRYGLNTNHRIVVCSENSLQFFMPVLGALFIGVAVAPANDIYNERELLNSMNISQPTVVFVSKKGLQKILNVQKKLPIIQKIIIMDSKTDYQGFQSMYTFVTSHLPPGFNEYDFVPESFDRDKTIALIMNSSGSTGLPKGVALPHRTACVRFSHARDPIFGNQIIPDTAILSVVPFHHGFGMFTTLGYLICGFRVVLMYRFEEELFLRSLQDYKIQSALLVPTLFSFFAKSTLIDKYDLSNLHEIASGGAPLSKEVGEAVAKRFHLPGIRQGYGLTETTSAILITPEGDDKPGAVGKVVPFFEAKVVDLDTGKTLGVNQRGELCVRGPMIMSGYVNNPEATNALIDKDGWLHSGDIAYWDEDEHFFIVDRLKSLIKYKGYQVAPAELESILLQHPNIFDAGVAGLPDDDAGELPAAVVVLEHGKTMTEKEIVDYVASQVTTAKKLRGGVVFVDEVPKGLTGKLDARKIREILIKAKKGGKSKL
NF-kB neuron act = NF-kB expression increase, human neuronal cells. NF-kB reporter expression; active compounds read high. fold change at 12.5 µM. 190,000 tested, 1.6% active. AID 1239; in the data active = fold change above about 3.3
APP 5'UTR act = APP 5'UTR luciferase reporter activation; activation, % at 2 µM; SH-SY5Y APP 5'UTR luciferase reporter, luminescence; zero percent = DMSO vehicle wells; 190,000 tested, 1% active;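 active = activation above a set limit, based on mean plus 3 SD of controls, cut at about 140% in these data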
PPC-1+TRAIL kill = kills PPC-1 cancer cells in the presence of TRAIL; PPC-1 cells + TRAIL, ATPLite viability luminescence; cell killing (% activity), % at 4 µM or 5 µM; 220,000 tested, 0.41% active; AID 1443;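 active = cell killing above 50% in the first pass at 4 µM, then a duplicate retest at 5 µM averaging 50% or more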;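 note: plate controls were cells with TRAIL plus DMSO for no effect and medium-only wells lacking cells for full effect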
FLuc act counter = firefly luciferase counter-screen for stimulation assays. ATPlite luciferase biochemical, luminescence, 10 min; 0 = ATP-free wells, 1 = DMSO control. activation factor at 10 µM. P08659. 200,000 tested, under 10 active. AID 1027;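 active = luciferase activation factor, scaled between plate controls, of at least 2 with compound at 10 µM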
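Material: luciferase plus luciferin reagent, cell-free. Medium: PBS buffer for ATP. Also added: ATP substrate, dispensed from a 10.24 µM working solution in PBS. Doses: test compounds dosed from 2 mM stocks in 100% DMSO. Incubation: 10 min post-reagent at room temperature. Technique: light output (luminescence). Read-out basis: luminescence gain marking luciferase activators.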
Starred values were filed as active, the others as inactive; / = no result given. Compounds with a hit are over-represented: about 2.2% of the library has one in this group of screens.

SMILES	C8 TRAIL sens	FLuc inhib CS	NF-kB neuron act	APP 5'UTR act	PPC-1+TRAIL kill	FLuc act counter
COc1ccc(-c2cc(-c3ccccc3)[n+](C)c(-c3ccccc3)c2)cc1	36	-9	0.87	2	47	1.1
COCCCn1c(N)c(C(=O)OCCOC)c2nc3ccccc3nc21	-1	-1	0.9	0	28	1
Cc1ccccc1CN1CCNCC1	4	-8	1.1	-7	11	1.1
O=C1C2CCN(CC2)C12CC2c1ccc(C(F)(F)F)cc1 (configuration not stated)	24	/	/	/	5	/
CC(O)C1C=CC=CC(=O)OC2CC3OC4C5OC5(C)C(O)CC4(COC(=O)C(O)C(C)CCO1)C2(C)C31CO1 (configuration not stated)	62*	/	/	/	/	/
O=C1NCN(c2ccccc2)C12CCN(C(c1nnnn1C1CCCC1)C1CC1)CC2 (configuration not stated)	-9	/	/	/	/	/
CC(N)C(=O)c1ccco1 (configuration not stated)	-6	-8	0.97	-3	1	1.1
CN1CC(C#N)C2(O)c3ccccc3CCC2C1 (configuration not stated)	2	/	/	/	/	/
CC(=O)OC1N=C(c2ccccc2Cl)c2cc(Br)ccc2N(C)C1=O (configuration not stated)	9	/	/	/	-1	/
Cc1cc(C)n2c(Br)c(CN3CC4CC(C3)c3cccc(=O)n3C4)nc2n1 (configuration not stated)	-3	-11	1	12	-4	1.1
Nc1c2c(nc3sc4c(c13)CCCC4)CCCCC2	34	36	3.8*	56	8	0.6
Brc1ccc(-[n+]2c(-c3ccccc3)cc(-c3ccccc3)cc2-c2ccccc2)cc1	56*	/	/	/	/	/
COc1ccc(C(c2nnnn2-c2ccc(OC)cc2)N2CCC(n3c(=O)[nH]c4ccccc43)CC2)cc1 (configuration not stated)	14	/	/	/	/	/
O=[N+]([O-])c1ccc(O)c([N+](=O)[O-])c1	-5	/	/	/	/	/
COc1ccc(NC(=O)c2cn(CCC#N)nc2-c2cccc([N+](=O)[O-])c2)cc1	-13	/	/	/	-1	/
C=C1C(=O)O[C@@H]2C[C@@H](C)[C@@H]3C=CC(=O)[C@@]3(C)[C@@H](OC(=O)CC(=O)O[C@H]3[C@@H]4C(=C)C(=O)O[C@@H]4C[C@@H](C)[C@@H]4C=CC(=O)[C@]43C)[C@H]12	95*	/	/	/	-17	/
CCOC(=O)[C@]12Cc3ccccc3[C@H]1N(C(C)C)C(=O)c1ccccc12	29	/	/	/	/	/
O=c1[nH]c2ccccc2n1C1CCN(C(CCc2ccccc2)c2nnnn2Cc2ccccc2)CC1 (configuration not stated)	91*	/	/	/	/	/
COc1ccc(Oc2cc(NC(=O)c3nn(C)cc3[N+](=O)[O-])cc([N+](=O)[O-])c2)cc1	88*	-10	3.1	-95	23	1.1
CCCNC(=O)N1[C@H]2CC[C@@H]1C(C(=O)OC)=C(c1ccc(S(C)(=O)=O)cc1)C2	10	/	/	/	/	/
CC12CCC(O)CC1CCC1C2CCC2(C)C(C3=CC(=O)OC3)CCC12O (configuration not stated)	64*	/	/	/	/	/
COc1ccc(/C=N\N=C(N)N)cc1	-2	-1	1.3	7	12	1
CN1/C(=C\C=C\C2=[N+](C)c3ccc4ccccc4c3C2(C)C)C(C)(C)c2ccccc21	/	41	0.16	-95	66*	0.6
CNC(=O)Oc1cccc2ccccc12	8	/	/	/	24	/
C[C@]12CC[C@H](O)C[C@H]1CC[C@@H]1[C@@H]2C[C@@H](O)[C@]2(C)[C@@H](C3=CC(=O)OC3)CC[C@]12O	56*	/	/	/	/	/
SMILES	C8 TRAIL sens	FLuc inhib CS	NF-kB neuron act	APP 5'UTR act	PPC-1+TRAIL kill	FLuc act counter
CC(=O)O[C@H]1C[C@@H]2OC3C=C(C)CCC3(C)[C@@]1(C)[C@@]21CO1 (some centres not stated)	26	/	/	/	/	/
CCOC(=O)[C@]12Cc3ccc(C)cc3[C@H]1N(C1CCCCC1)C(=O)c1cc(OC)ccc12	95*	/	/	/	/	/
CCN1/C(=C/C=C/C2=[N+](CC)c3ccccc3C2(C)C)C(C)(C)c2ccccc21	71*	/	/	/	/	/
COCCNC(=O)N1[C@H]2CC[C@@H]1C(C(=O)OC)=C(c1ccc(OC)c(OC)c1)C2	-20	/	/	/	/	/
COC1C(O)C(C)OC(OC2CCC3(C)C(CCC4C3C(O)CC3(C)C(C5=CC(=O)OC5)CCC43O)C2)C1O (configuration not stated)	68*	/	/	/	/	/
CCOC(=O)[C@]12Cc3ccc(C)cc3[C@H]1N(C1CCCCC1)C(=O)c1ccccc12	86*	/	/	/	/	/
O=C1NC(=O)N(c2ccccc2)C(=O)/C1=C/C=C/c1ccco1	0	/	/	/	24	/
C=C1C(=O)OC2CC(C)C3C=CC(=O)C3(C)C(O)C12 (configuration not stated)	86*	/	/	/	/	/
CNC(=O)Oc1cccc(-c2cn3cc(Cl)ccc3n2)c1	80*	95*	8.2*	170*	86*	0.1
NC(N)=N/N=C/c1ccc(N(c2ccccc2)c2ccccc2)cc1	69*	/	/	/	/	/
Nc1ccccc1C(=O)OCC(=O)c1ccc2c(c1)OCCO2	5	97*	1.7	6	-7	0
CC(C)NC(=O)Cn1cc(C(=O)c2ccccc2F)c2ccccc21	9	-7	0.97	10	0	1.1
NC(C(=O)O)c1cc(=O)[nH]o1 (configuration not stated)	3	/	/	/	/	/
CC(=O)OC1CC2OC3C=C(C)CCC3(C)C1(C)C21CO1 (configuration not stated)	58*	/	/	/	/	/
CC1CCOC(=O)C=CC=CC(=O)OC2CC3OC4C5OC5(C)C(O)CC4(COC(=O)C1O)C2(C)C31CO1 (configuration not stated)	69*	/	/	/	/	/
CSc1ncc(Cl)c(C(=O)O)n1 (tested in a mixture with another compound)	-5	-4	1.1	1	14	1
CCOC(=O)[C@]12Cc3cc(C)ccc3[C@H]1N(C1CCCCC1)C(=O)c1ccccc12	92*	/	/	/	/	/
COc1ccc2nc(NC3=NCCN3)sc2c1	33	57*	3	56	14	0.4
CN(C)c1ccc(/C=C/C=C2/C(=O)NC(=O)N(c3ccccc3)C2=O)cc1	26	53*	1.1	-1	2	0.5
